Source: ChEMBL document CHEMBL1156112, “Discovery of 3-(1H-indol-3-yl)-4-[2-(4-methylpiperazin-1-yl)quinazolin-4-yl]pyrrole-2,5-dione (AEB071), a potent and selective inhibitor of protein kinase C isotypes” (J Med Chem, 2009)
Activity calls are given as the source filed them. The rule behind the calls is not given here.

Key:
[1] = target: T1, Protein kinase C epsilon type (Homo sapiens, UniProt Q02156); assay: Inhibition of PKCepsilon by SPA
T1 sequence (Q02156 whole entry): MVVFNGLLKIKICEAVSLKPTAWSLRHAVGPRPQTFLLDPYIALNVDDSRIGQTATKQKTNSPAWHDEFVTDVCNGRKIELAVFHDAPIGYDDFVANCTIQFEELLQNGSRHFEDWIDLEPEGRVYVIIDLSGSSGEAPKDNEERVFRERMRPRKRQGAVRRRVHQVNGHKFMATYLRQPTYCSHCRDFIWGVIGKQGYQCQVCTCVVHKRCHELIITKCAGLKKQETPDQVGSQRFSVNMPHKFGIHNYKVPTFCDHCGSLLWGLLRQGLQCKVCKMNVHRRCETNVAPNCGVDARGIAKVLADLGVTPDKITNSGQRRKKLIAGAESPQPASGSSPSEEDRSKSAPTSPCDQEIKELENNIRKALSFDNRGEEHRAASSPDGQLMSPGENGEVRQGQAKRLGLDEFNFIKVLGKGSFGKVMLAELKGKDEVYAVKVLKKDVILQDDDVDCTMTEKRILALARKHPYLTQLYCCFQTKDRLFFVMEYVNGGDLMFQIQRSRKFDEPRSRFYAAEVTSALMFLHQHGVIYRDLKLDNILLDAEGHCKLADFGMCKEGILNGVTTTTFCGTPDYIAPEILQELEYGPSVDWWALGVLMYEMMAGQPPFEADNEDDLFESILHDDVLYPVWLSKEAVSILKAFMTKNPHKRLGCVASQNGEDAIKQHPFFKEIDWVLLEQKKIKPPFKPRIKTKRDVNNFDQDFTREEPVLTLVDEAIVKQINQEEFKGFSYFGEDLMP

[2] = target: Protein kinase C theta type (Homo sapiens, UniProt Q04759); assay: Inhibition of PKCtheta by SPA
[3] = target: Protein kinase C alpha type (Homo sapiens, UniProt P17252); assay: Inhibition of PKCalpha by SPA
cells [4] = settings: Homo sapiens, Jurkat
[5] = target: Protein kinase C beta type (Homo sapiens, UniProt P05771); assay: Inhibition of PKCbeta1 by SPA
[6] = target: Protein kinase C delta type (Homo sapiens, UniProt Q05655); assay: Inhibition of PKCdelta by SPA
[7] = target: Protein kinase C eta type (Homo sapiens, UniProt P24723); assay: Inhibition of PKCeta by SPA
[8] = target: Vascular endothelial growth factor receptor 2 (Homo sapiens, UniProt P35968); assay: Inhibition of human recombinant KDR
[9] = target: Tyrosine-protein kinase ABL1 (Homo sapiens, UniProt P00519); assay: Inhibition of human recombinant Abl
[10] = target: Cyclin-dependent kinase 2/cyclin A (Homo sapiens, UniProt P24941); assay: Inhibition of human recombinant CDK2/cyclin A; type: protein-complex assay
cells [11] = settings: Homo sapiens, Splenocyte
cells [12] = settings: Mus musculus, CBA, Bone marrow cell
[13] = target: Rho-associated protein kinase 2 (Homo sapiens, UniProt O75116); assay: Inhibition of human recombinant ROCK2
[14] = Tmax in OFA rat at 20 mg/kg, po; type: ADME, organism-based; set-up: dose 20 mg/kg, route oral; settings: in vivo
In short: (§1)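 Rats dosed either 5 mg/kg iv in 75% saline (0.9%)-25% PEG400 or 20 mg/kg po in 75% water-25% PEG400. OFA or Lewis rats were used depending on the compound. Values are averages of three animals. AUC is extrapolated to infinity. Oral bioavailability (F) comes from the po and iv exposures.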

[15] = AUC (0 to infinity) in OFA rat at 20 mg/kg, po; type: ADME, organism-based; set-up: dose 20 mg/kg, route oral, time infinity; settings: plasma; in short: as §1
[16] = target: Phosphatidylinositol 4,5-bisphosphate 3-kinase catalytic subunit alpha isoform (Homo sapiens, UniProt P42336); assay: Inhibition of human recombinant PI3Kalpha
[17] = Oral bioavailability in OFA rat at 20 mg/kg, po; type: ADME, organism-based; settings: in vivo; in short: as §1
[18] = Dissociation constant, pKa of the compound; type: physicochemical
[19] = Cmax in OFA rat at 20 mg/kg, po; type: ADME, organism-based; set-up: dose 20 mg/kg, route oral; settings: in vivo; in short: as §1
[20] = target: Insulin-like growth factor 1 receptor (Homo sapiens, UniProt P08069); assay: Inhibition of human recombinant IGF1R
Focal adhesion kinase 1 = Focal adhesion kinase 1 (Homo sapiens, UniProt Q05397); assay: Inhibition of human recombinant FAK
[21] = target: Tyrosine-protein kinase Fyn (Homo sapiens, UniProt P06241); assay: Inhibition of human recombinant Fyn
[22] = target: ALK tyrosine kinase receptor (Homo sapiens, UniProt Q9UM73); assay: Inhibition of human recombinant Alk
[23] = Volume of distribution at steady state in OFA rat at 5 mg/kg, iv; type: ADME, organism-based; set-up: dose 5 mg/kg, route intravenous; settings: in vivo, read-out: Vdss; in short: as §1
[24] = Inhibition of human recombinant PKA
[25] = target: Phosphatidylinositol 4,5-bisphosphate 3-kinase catalytic subunit beta isoform (Homo sapiens, UniProt P42338); assay: Inhibition of human recombinant PI3Kbeta
[26] = target: Tyrosine-protein kinase Lck (Homo sapiens, UniProt P06239); assay: Inhibition of human recombinant Lck
[27] = target: Mitogen-activated protein kinase 8 (Homo sapiens, UniProt P45983); assay: Inhibition of human recombinant JNK1
Splenocyte = assay: cells; settings: Mus musculus, BALB/c
[28] = target: Mitogen-activated protein kinase 10 (Homo sapiens, UniProt P53779); assay: Inhibition of human recombinant JNK3
Rattus norvegicus [29] = organism: Rattus norvegicus; assay: Prolongation of allograft survival in rat heterotropic heart transplant model; type: functional, organism-based
[30] = target: Phosphatidylinositol 4,5-bisphosphate 3-kinase catalytic subunit delta isoform (Homo sapiens, UniProt O00329); assay: Inhibition of human recombinant PI3Kdelta
[31] = target: Proto-oncogene tyrosine-protein kinase receptor Ret (Homo sapiens, UniProt P07949); assay: Inhibition of human recombinant Ret
[32] = AUC (0 to infinity) in OFA rat at 5 mg/kg, iv; type: ADME, organism-based; set-up: time infinity, dose 5 mg/kg, route intravenous; settings: plasma; in short: as §1
Ephrin type-B receptor 4 = Ephrin type-B receptor 4 (Homo sapiens, UniProt P54760); assay: Inhibition of human recombinant EphB4
[33] = target: Phosphatidylinositol 4,5-bisphosphate 3-kinase catalytic subunit gamma isoform (Homo sapiens, UniProt P48736); assay: Inhibition of human recombinant PI3Kgamma
[34] = target: Mitogen-activated protein kinase 9 (Homo sapiens, UniProt P45984); assay: Inhibition of human recombinant JNK2
[35] = target: Tyrosine-protein kinase JAK3 (Homo sapiens, UniProt P52333); assay: Inhibition of human recombinant JAK3
[36] = target: Tyrosine-protein kinase SYK (Homo sapiens, UniProt P43405); assay: Inhibition of human recombinant Syk
[37] = target: Mitogen-activated protein kinase 14 (Homo sapiens, UniProt Q16539); assay: Inhibition of human recombinant p38alpha
[38] = target: Tyrosine-protein kinase JAK1 (Homo sapiens, UniProt P23458); assay: Inhibition of human recombinant JAK1
Cynomolgus monkey = assay: Prolongation of allograft survival in cynomolgus monkey renal allograft model; type: functional, organism-based; settings: Macaca fascicularis
[39] = target: Protein kinase C zeta type (Homo sapiens, UniProt Q05513); assay: Inhibition of PKCzeta by SPA
[40] = target: Serine/threonine-protein kinase PAK 2 (Homo sapiens, UniProt Q13177); assay: Inhibition of human recombinant PAK2
[41] = target: Tyrosine-protein kinase JAK2 (Homo sapiens, UniProt O60674); assay: Inhibition of human recombinant JAK2
[42] = target: Rho-associated protein kinase 1 (Homo sapiens, UniProt Q13464); assay: Inhibition of human recombinant ROCK1
[43] = target: Receptor tyrosine-protein kinase erbB-2 (Homo sapiens, UniProt P04626); assay: Inhibition of human recombinant HER2
[44] = target: Hepatocyte growth factor receptor (Homo sapiens, UniProt P08581); assay: Inhibition of human recombinant Met
[45] = target: Mast/stem cell growth factor receptor Kit (Homo sapiens, UniProt P10721); assay: Inhibition of human recombinant Kit
[46] = Clearance in OFA rat at 5 mg/kg, iv; type: ADME, organism-based; set-up: dose 5 mg/kg, route intravenous; settings: in vivo; in short: as §1
Rattus norvegicus [47] = organism: Rattus norvegicus; assay: Immunosuppressive activity in rat localized graft-versus-host model; type: functional, organism-based
[48] = target: Tyrosine-protein kinase receptor UFO (Homo sapiens, UniProt P30530); assay: Inhibition of human recombinant Axl
[49] = target: Tyrosine-protein kinase BTK (Homo sapiens, UniProt Q06187); assay: Inhibition of human recombinant Btk
[50] = target: Tyrosine-protein kinase ZAP-70 (Homo sapiens, UniProt P43403); assay: Inhibition of human recombinant ZAP70
[51] = target: Vascular endothelial growth factor receptor 3 (Homo sapiens, UniProt P35916); assay: Inhibition of human recombinant Flt4
[52] = Elimination half life in OFA rat at 5 mg/kg, iv; type: ADME, organism-based; set-up: dose 5 mg/kg, route intravenous; settings: in vivo, read-out: beta t1/2 (converted); in short: as §1
[53] = target: RAC-alpha serine/threonine-protein kinase (Homo sapiens, UniProt P31749); assay: Inhibition of human recombinant Akt1
[54] = target: Glycogen synthase kinase-3 beta (Homo sapiens, UniProt P49841); assay: Inhibition of human recombinant GSK3-beta
[55] = target: Tyrosine-protein kinase HCK (Homo sapiens, UniProt P08631); assay: Inhibition of human recombinant Hck

Protein kinase C eta type, sequence (P24723 whole entry): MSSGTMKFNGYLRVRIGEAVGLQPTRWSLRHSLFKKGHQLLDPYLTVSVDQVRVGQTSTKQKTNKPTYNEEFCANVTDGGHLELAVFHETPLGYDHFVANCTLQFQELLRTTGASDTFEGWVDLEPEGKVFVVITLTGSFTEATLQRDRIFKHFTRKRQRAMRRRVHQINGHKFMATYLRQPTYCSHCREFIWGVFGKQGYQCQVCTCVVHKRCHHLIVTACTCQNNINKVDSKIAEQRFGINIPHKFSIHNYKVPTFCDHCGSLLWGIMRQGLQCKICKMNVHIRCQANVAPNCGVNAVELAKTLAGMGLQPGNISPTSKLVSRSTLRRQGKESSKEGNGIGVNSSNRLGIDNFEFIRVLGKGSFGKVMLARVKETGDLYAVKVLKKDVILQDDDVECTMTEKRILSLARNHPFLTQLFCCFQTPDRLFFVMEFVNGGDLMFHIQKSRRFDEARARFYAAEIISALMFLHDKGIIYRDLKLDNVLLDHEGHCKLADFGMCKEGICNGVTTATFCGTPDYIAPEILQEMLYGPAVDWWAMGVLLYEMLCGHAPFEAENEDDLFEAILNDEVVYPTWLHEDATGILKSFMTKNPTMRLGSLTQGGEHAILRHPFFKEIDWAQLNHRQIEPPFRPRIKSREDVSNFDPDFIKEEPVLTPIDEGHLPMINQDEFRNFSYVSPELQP
Protein kinase C theta type, sequence (Q04759 whole entry): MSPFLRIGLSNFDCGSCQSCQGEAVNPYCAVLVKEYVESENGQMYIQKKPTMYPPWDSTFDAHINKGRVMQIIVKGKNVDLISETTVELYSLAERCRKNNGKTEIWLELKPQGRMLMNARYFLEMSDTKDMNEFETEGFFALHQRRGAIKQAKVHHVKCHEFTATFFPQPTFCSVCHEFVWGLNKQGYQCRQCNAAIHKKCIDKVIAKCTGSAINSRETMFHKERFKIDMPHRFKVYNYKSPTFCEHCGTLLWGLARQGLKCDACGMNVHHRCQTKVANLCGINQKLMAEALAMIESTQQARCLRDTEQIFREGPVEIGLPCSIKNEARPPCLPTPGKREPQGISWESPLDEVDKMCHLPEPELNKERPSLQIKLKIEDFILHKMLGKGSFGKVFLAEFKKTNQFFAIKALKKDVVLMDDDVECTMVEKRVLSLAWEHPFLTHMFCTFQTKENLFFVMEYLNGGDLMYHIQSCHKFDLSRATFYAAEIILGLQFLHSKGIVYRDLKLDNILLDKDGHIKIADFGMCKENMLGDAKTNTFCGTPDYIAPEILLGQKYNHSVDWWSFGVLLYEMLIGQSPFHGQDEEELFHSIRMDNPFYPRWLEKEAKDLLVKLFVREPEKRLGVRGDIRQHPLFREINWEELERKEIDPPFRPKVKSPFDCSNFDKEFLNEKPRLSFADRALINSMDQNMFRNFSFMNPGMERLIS
Protein kinase C delta type, sequence (Q05655 whole entry): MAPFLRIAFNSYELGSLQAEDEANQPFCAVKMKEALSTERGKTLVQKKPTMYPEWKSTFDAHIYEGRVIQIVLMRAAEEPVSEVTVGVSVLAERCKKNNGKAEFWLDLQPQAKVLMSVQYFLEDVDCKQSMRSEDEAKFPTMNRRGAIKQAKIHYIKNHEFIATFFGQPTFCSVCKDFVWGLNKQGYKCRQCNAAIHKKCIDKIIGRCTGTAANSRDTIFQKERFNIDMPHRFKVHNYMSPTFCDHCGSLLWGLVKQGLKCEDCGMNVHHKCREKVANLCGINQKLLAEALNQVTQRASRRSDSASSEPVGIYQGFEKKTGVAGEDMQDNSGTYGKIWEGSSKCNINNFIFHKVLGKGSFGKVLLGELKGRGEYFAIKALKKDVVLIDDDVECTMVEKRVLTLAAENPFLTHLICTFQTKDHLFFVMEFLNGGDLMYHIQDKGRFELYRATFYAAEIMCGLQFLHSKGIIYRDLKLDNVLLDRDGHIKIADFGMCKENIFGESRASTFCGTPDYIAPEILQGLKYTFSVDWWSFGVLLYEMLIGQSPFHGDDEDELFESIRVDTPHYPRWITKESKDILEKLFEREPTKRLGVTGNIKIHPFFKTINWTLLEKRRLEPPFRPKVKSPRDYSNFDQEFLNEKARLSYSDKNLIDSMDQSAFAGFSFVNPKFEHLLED
Protein kinase C beta type, sequence (P05771 whole entry): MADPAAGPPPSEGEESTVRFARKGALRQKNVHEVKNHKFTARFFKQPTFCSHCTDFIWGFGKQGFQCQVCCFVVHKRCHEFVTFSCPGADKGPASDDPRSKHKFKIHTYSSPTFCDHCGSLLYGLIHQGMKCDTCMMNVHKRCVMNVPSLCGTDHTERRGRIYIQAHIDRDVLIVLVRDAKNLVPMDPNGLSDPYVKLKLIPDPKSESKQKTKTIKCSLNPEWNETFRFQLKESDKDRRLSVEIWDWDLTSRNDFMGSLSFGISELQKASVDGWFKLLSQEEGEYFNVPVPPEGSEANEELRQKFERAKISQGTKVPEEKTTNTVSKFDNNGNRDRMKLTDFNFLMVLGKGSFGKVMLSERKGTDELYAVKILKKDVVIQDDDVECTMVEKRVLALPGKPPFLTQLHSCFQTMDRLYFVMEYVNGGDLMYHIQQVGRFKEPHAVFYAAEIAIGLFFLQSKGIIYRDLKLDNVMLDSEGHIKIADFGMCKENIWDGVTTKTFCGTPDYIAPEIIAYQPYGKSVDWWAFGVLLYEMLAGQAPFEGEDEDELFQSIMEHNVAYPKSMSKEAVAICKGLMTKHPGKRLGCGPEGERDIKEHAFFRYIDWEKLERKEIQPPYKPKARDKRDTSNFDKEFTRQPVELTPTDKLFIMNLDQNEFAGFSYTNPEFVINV
Ephrin type-B receptor 4, sequence (P54760 whole entry, canonical isoform): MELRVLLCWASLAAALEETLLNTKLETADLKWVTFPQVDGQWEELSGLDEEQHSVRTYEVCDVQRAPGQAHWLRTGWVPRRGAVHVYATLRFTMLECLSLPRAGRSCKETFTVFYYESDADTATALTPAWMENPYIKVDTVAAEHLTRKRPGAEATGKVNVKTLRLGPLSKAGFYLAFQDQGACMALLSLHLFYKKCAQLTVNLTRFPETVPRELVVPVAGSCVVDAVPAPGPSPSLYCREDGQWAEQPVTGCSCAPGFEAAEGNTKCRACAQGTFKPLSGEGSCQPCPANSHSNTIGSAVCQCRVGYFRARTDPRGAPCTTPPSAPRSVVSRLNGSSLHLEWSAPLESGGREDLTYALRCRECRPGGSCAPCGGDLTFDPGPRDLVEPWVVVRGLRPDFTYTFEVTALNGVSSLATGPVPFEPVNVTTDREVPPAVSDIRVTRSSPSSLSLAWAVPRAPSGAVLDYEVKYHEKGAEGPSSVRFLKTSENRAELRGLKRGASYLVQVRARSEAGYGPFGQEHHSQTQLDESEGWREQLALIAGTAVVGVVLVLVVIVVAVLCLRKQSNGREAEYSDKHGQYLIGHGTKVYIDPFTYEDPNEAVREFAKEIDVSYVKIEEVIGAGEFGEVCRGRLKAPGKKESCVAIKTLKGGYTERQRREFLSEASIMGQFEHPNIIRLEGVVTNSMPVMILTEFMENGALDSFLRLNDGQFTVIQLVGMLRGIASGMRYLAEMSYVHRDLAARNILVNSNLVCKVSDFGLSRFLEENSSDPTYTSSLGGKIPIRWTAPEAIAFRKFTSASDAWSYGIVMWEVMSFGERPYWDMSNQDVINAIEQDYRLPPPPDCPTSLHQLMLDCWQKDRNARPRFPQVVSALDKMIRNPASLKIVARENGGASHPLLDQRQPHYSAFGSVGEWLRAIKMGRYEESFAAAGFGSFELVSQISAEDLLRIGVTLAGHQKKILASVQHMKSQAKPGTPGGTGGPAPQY
Tyrosine-protein kinase Lck, sequence (P06239 whole entry): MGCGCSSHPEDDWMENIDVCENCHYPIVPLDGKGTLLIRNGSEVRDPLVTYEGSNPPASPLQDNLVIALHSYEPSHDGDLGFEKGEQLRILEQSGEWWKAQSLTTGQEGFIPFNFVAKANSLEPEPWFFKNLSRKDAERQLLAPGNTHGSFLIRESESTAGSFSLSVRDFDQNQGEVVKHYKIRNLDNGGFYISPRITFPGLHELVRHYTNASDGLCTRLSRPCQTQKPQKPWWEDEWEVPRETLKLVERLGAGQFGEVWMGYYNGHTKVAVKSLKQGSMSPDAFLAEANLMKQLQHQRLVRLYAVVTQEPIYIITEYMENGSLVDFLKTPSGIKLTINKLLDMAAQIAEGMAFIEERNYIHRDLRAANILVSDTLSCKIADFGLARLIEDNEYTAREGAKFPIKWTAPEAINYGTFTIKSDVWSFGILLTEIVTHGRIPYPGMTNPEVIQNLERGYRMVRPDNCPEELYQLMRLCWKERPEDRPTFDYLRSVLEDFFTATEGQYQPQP

SMILES: CN(C)CCOc1cccc(C2=C(c3c[nH]c4ccccc34)C(=O)NC2=O)c1
- IC50 [1]: 29 nM
- IC50 [2]: 52 nM
- IC50 [3]: 15 nM
- IC50 (cells [4]): 668 nM
- IC50 [5]: 58 nM
- IC50 [6]: 47 nM
- IC50 [7]: 47 nM

SMILES: CN1CCN(c2nc(C3=C(c4c[nH]c5ccccc45)C(=O)NC3=O)c3ccccc3n2)CC1 [SOTRASTAURIN]
- IC50 [8]: 3900 nM
- IC50 [9]: 3300 nM
- IC50 [10]: 2300 nM
- IC50 (cells [11]): 34 nM
- IC50 (cells [12]): 3700 nM
- IC50 [13]: > 10000 nM
- Tmax [14]: 0.5 h
- AUC(0-inf) [15]: 2210 ng·h/mL
- IC50 [16]: > 10000 nM
- bioavailability [17]: 34%
- pKa [18]: 7.4
- Cmax [19]: 622 ng/mL
- IC50 [20]: > 10000 nM
- IC50 (Focal adhesion kinase 1): 8300 nM
- IC50 [21]: 5500 nM
- IC50 [22]: > 10000 nM
- Vd [23]: 6.5 L/kg
- IC50 [24]: 3400 nM
- IC50 [25]: > 10000 nM
- IC50 [26]: > 10000 nM
- IC50 [27]: > 10000 nM
- IC50 (Splenocyte): 128 nM
- IC50 [1]: 6.2 nM
- IC50 [28]: > 10000 nM
- Activity (Rattus norvegicus [29]): Active
- IC50 [30]: > 10000 nM
- IC50 [31]: > 10000 nM
- AUC(0-inf) [32]: 1630 ng·h/mL
- IC50 (Ephrin type-B receptor 4): > 10000 nM
- IC50 [33]: > 10000 nM
- IC50 [34]: > 10000 nM
- IC50 [35]: 1500 nM
- IC50 [36]: > 10000 nM
- IC50 [37]: > 10000 nM
- IC50 [2]: 1 nM
- IC50 [38]: 7300 nM
- Activity (Cynomolgus monkey): Active
- IC50 [39]: 5400 nM
- IC50 [40]: > 10000 nM
- IC50 [41]: > 10000 nM
- IC50 [42]: > 10000 nM
- IC50 [43]: > 10000 nM
- IC50 [44]: > 10000 nM
- IC50 [45]: > 10000 nM
- clearance [46]: 51.2 mL/min/kg
- IC50 (cells [4]): 54 nM
- Activity (Rattus norvegicus [47]): Active
- IC50 [48]: 9100 nM
- IC50 [6]: 1.3 nM
- IC50 [49]: > 10000 nM
- IC50 [50]: > 10000 nM
- IC50 [51]: 4600 nM
- half-life [52]: 3.2 h
- IC50 [53]: > 10000 nM
- IC50 [54]: 870 nM
- IC50 [55]: > 10000 nM
- IC50 [7]: 6.1 nM

SMILES: CN(C)CCCn1cc(C2=C(c3csc4ccccc34)C(=O)NC2=O)c2ccccc21
- IC50 [1]: 285 nM
- IC50 [2]: 255 nM
- IC50 [3]: 73 nM
- IC50 [5]: 47 nM
- IC50 [6]: 183 nM
- IC50 [7]: 293 nM
